Each structure is given as a SMILES string.

In series [1] the test system is Mus musculus. Description: Drug uptake in mouse 4T1 cells implanted BALB/c mouse assessed as time for drug accumulation at 0.045 to 0.36 mg/kg, ip administered for 48 hrs followed by irradiation at 40 mW/cm2. Particulars: in vivo.
Series [2] relates to Urinary bladder. Description: Drug uptake in BALB/c mouse bladder implanted with mouse 4T1 cells assessed per gram of tissue at 0.18 mg/kg, ip after 48 hrs by HPLC-based fluorescence analysis. It counts as ADME, organism-based. Conditions: in vivo. In a few lines: (§1)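 Female BALB/c mice bearing 4T1 thigh tumours received an i.p. dose in ethanol/PEG400/H2O (2/3/5) with 0.1% DMSO, or in saline, and were kept dark until killed. Tissues were weighed (100 mg), homogenised in CH3OH/DMSO/H2O (32/8/1) and centrifuged twice at 2300×g at 4°C. Supernatants were analysed by HPLC with fluorescence detection (λex 404/λem 654 nm or λex 400/λem 666 nm). n = 3 per time point.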

The subject of series [3] is 4T1. Nature of the series: Drug uptake in mouse 4T1 cells implanted in BALB/c mouse assessed per gram of tissue at 0.18 mg/kg, ip after 48 hrs by HPLC-based fluorescence analysis. Type of series: ADME, organism-based. Particulars: in vivo. A digest of the protocol:
(§2)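 Female BALB/c mice with 4T1 cells (1 × 10^6 in HBSS) implanted in left rear thigh; single i.p. dose, 7 in ethanol/PEG400/H2O (2/3/5) with 0.1% DMSO, mono-L-aspartyl chlorin e6 in saline; kept dark until sacrifice. Tissues washed, frozen, homogenized in CH3OH/DMSO/H2O (32/8/1), centrifuged 2300×g; supernatant analysed by HPLC with fluorescence detection; three animals per time point.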

Series [4] concerns Muscle tissue. Description: Drug uptake in BALB/c mouse muscle implanted with mouse 4T1 cells assessed per gram of tissue at 0.18 mg/kg, ip after 6 hrs by HPLC-based fluorescence analysis. It counts as ADME, organism-based. Particulars: in vivo. In a few lines:
as §1

Series [5] relates to Lung. Nature of the series: Drug uptake in BALB/c mouse lung implanted with mouse 4T1 cells assessed per gram of tissue at 0.18 mg/kg, ip after 48 hrs by HPLC-based fluorescence analysis. Type of series: ADME, organism-based. Conditions: in vivo. In a few lines: as §1
The subject of series [6] is 4T1. Description: Potency index, ratio of compound antitumor activity to mono-L-aspartyl chlorin e6 antitumor activity against mouse 4T1 cells implanted in ip dosed BALB/c mouse. Type of series: functional.
Series [7] relates to Liver. Nature of the series: Drug uptake in BALB/c mouse liver implanted with mouse 4T1 cells assessed per gram of tissue at 0.18 mg/kg, ip after 72 hrs by HPLC-based fluorescence analysis. Particulars: in vivo. It counts as ADME, organism-based. In a few lines:
as §1

Series [8] has as its system Lung. Description: Drug uptake in BALB/c mouse lung implanted with mouse 4T1 cells assessed per gram of tissue at 0.18 mg/kg, ip after 24 hrs by HPLC-based fluorescence analysis. It counts as ADME, organism-based. Conditions: in vivo. A digest of the protocol: as §1
Series [9] has as its system Zone of skin. Description: Drug uptake in BALB/c mouse skin implanted with mouse 4T1 cells assessed per gram of tissue at 0.18 mg/kg, ip after 24 hrs by HPLC-based fluorescence analysis. Type of series: ADME, organism-based. Conditions: in vivo. A digest of the protocol:
as §2

Take `CN1CC2C3=N/C(=C(/c4c(F)c(F)c(S[C@@H]5O[C@H](CO)[C@@H](O)[C@H](O)[C@H]5O)c(F)c4F)C4=N/C(=C(/c5c(F)c(F)c(F)c(F)c5F)c5ccc([nH]5)/C(c5c(F)c(F)c(S[C@@H]6O[C@H](CO)[C@@H](O)[C@H](O)[C@H]6O)c(F)c5F)=C5/C=CC(=N5)C3c3c(F)c(F)c(F)c(F)c3F)C=C4)C2C1` (some centres undefined): the Time in series [1] worked out at 48 h. In addition, the Drug uptake was found to be 3 ng/g in series [2]; 1.4 ng/g in [3]; 2.2 ng in series [4]; 11 ng in series [5]; 14 ng in series [7]; 29 ng/g in [8]. This compound also had a Drug uptake in series [9] of 0 ng. Further, the Ratio in series [6] turned out to be 250.

The values above are taken from ChEMBL document CHEMBL3734686, “Synthesis, Photophysical Properties, and Biological Evaluation of trans-Bisthioglycosylated Tetrakis(fluorophenyl)chlorin for Photodynamic Therapy” (J Med Chem, 2015).
